Where two headings read alike, the source gives them in different places.
Experiments:
[1] = tested on: BRCA1(BRCT) (six his-tagged, amino acids 1646–1859); conditions: cited from earlier work; for ΔGexp (binding free energy): Table 1; for ΔG (Exp): Table 2, brackets = error of the mean
[2] = tested on: BRCA1(BRCT) (six his-tagged, amino acids 1646–1859); test: Isothermal titration calorimetry; type: binding
In short: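 His6-BRCA1 BRCT (aa 1646–1859) was expressed in E. coli BL21(DE3) RIL (1 mM IPTG), Ni-affinity purified, and dialysed into 50 mM KH2PO4 pH 7.2. Peptides were quantified by amino acid analysis, freeze-dried and redissolved in the same buffer. At 25°C, 100–900 µM peptide was titrated into 10–30 µM protein: 3 µL, then 29 × 10 µL, 3 min apart, 307 rpm. Peptide-into-buffer heats were subtracted and the data integrated.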

[3] = isothermal calorimetric data, ref [9]

| Substance | ΔGexp (binding free energy) ([1]; T1–T4, ref [9]) | ΔG (Exp) ([1]; ref [9]) | also measured |
| --- | --- | --- | --- |
| Ac-EPTF-CONH2 [Peptide T4] | No binding | no binding | binding to BRCA1(BRCT) found experimentally ([1]; in words, ref [9]): does not bind |
| Ac-Nap-pSPTF-CONH2 [Peptide P7] | – | – | ΔΔG, increase in binding affinity compared to T1 ([2]; P7 vs T1, ITC): 0.3 kcal/mol; ΔG (Exp) ([2]; Table 2, brackets = error of the mean, ITC, 25°C, 50 mM KH2PO4 pH = 7.2): −7.8 (0.1) kcal/mol |
| Ac-pSATF-CONH2 [Peptide T2] | -6.7 kcal/mol | −6.7 (0.3) kcal/mol | – |
| Ac-pSPAF-CONH2 [Peptide T3] | -5.9 kcal/mol | −5.9 (0.2) kcal/mol | loss in binding affinity caused by Thr→Ala mutation (vs T1) [1, 3]: 1.6 kcal/mol |
| Ac-pSPTF-CONH2 [Peptide T1] | -7.5 kcal/mol | −7.5 (0.2) kcal/mol | – |
| Ac-pSPVF-CONH2 [Peptide T5] | – | – | ΔGexp (binding free energy) ([1]; T5, ref [18]): -7.8 kcal/mol; ΔG (Exp) ([1]; ref [18]): −7.8 (0.1) kcal/mol; enhancement of binding by Val mutation (vs T1) [1, 3]: 0.3 kcal/mol; binding affinity compared with T1 (in words) ([1]; isothermal calorimetric study, ref [18]): practically the same binding affinity |
